Screening results (PubChem BioAssay)
ERp5 block: inhibitors of ERp5-driven insulin aggregation, primary screen, biochemical, turbidity, absorbance 650 nm, single point. Protein disulfide-isomerase A6 (Homo sapiens), Q15084. 90 min. inhibition, % at 9.99 µM. actives 0.05% (n = 350,000). AID 651711, 2012;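 active = mean replicate inhibition above about 25%, with every replicate also reaching it, limit read from the data, passing the limit was not always enough; inconclusive = only one of those two criteria met; inactive = neither criterion met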
F508del corr: F508del CFTR correction, initial screen, CFBE line, single point; AID 720511, 2013; CFBE cells, YFP halide quenching; stimulated with forskolin plus potentiator P3; % fluorescence drop versus neutral controls; actives 0.36% (n = 350,000); activity (quench increase), % at 7.58 µM;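 active = mean added fluorescence quench of at least 8% versus neutral control, with both replicates also reaching 8%; inconclusive = only one of the mean or replicate conditions met; inactive = mean below 8% and not both replicates reaching 8%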;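 also: cells transiently co-express mutant CFTR-F508del with the halide-sensitive YFP; corrector assay measuring rescue of mutant channel to the surface after 24 h compound exposure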
Statin myotox sup: suppressors of statin myotoxicity in C2C12 myotubes, primary screen, cell-based, single point, plate reader | C2C12 myotubes + simvastatin, ATP luminescence, 48 h; scaled: DMSO 0, geranylgeraniol control 100 | rescue of ATP level, % at 7.49 µM | actives 0.78% (n = 330,000);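 active = mean ATP rescue above about 67%, or every replicate alone reaching that limit, limit read from the data, passing the limit was not always enough; inconclusive = no clear call, values can overlap the other calls; inactive = mean under the limit and some replicate under it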;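 also: myotubes were challenged with 10 µM simvastatin during compound exposure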
DENV2 CPE rescue: inhibitors of DENV2 cytopathic effect, primary screen, cell-based, plate reader, single concentration; DENV2-infected cells, cytopathic effect rescue; CPE inhibition, % at 9.99 µM; actives 1.7% (n = 350,000); in the data active = CPE inhibition above about 20%, passing the limit was not always enough; inconclusive = no clear call, values can overlap the other calls; tested in BHK-21 cells;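 also: 0% = median of neutral control wells and 100% = median of positive control wells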
Cneo AK release: Cryptococcus neoformans cell lysis inducers, primary screen, AK release luminescence, single concentration | AID 651654, 2012 | lysis activity, % at 15 µM | actives 0.2% (n = 360,000) | C. neoformans lysis, adenylate kinase release luminescence, 4 h; normalised: neutral wells 0, clomiphene wells 100;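 active = mean lysis activity across replicates of at least 80%, whatever share of replicates individually reach that level; inactive = mean lysis activity below 80%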
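Material – log-phase Cryptococcus neoformans yeast cells · Input – 5 × 10^6 yeast cells/mL · Medium – fresh YPD growth medium · Doses – single compound concentration per well · Timing – static 4 h at 37 °C with compound, 1 h detection · Detection – adenylate kinase release luminescence · Read-out – signal increase indicating cell lysis · Control set – Clomiphene as positive lysis control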
PDI inh: inhibitors of human PDI, primary screen, biochemical, turbidity, single point, plate reader. Protein disulfide-isomerase (Homo sapiens), P07237. PDI insulin aggregation turbidity, A650, 90 min. inhibition, % at 10 µM. actives 0.052% (n = 350,000);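 active = mean inhibition across replicates of 30% or more, whatever share of single replicates reach that level; inconclusive = mean inhibition below 30% while every single replicate reaches 30%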
Target sequence (P07237 whole entry, looked up): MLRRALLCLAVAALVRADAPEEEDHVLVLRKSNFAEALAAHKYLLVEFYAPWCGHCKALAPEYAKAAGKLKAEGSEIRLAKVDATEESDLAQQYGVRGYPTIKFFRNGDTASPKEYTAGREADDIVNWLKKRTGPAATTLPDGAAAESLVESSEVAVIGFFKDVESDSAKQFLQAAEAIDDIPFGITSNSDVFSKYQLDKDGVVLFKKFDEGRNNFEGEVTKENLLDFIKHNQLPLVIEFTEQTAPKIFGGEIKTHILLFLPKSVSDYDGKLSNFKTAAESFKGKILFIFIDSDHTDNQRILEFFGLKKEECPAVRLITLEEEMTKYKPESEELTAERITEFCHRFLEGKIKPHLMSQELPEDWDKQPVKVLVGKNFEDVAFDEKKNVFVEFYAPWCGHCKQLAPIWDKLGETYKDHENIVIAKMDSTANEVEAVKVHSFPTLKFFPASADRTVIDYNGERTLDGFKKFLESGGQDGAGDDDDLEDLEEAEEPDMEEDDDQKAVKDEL
An asterisk follows results filed as active; ? = inconclusive; nt = no result given. An excerpt weighted towards active compounds, which were near 2.3% of everything screened.

SMILES	ERp5 block	F508del corr	Statin myotox sup	DENV2 CPE rescue	Cneo AK release	PDI inh
Cc1ccc(S(=O)(=O)N(C)C[C@@H]2OCCCC[C@H](C)Oc3ccc(NS(C)(=O)=O)cc3C(=O)N([C@H](C)CO)C[C@H]2C)cc1	-1	3	nt	-7	46	nt
C[C@@H]1CCCCO[C@@H](CN(C)Cc2ccc(C(F)(F)F)cc2)[C@@H](C)CN([C@@H](C)CO)C(=O)c2cc(NC(=O)CCC(F)(F)F)ccc2O1	-3	-1	83*	-3	-5	nt
CC(SC(C)C(=O)NN=Cc1ccc(F)cc1)C(=O)NN=Cc1ccc(F)cc1 (stereo not given)	7	nt	122*	-14	3	1
CCC12CC3CC(C1)CC(C(=O)NNC(N)=O)(C3)C2	3	0	106*	-1	-3	6
Cc1ccc(C(O)c2ncc(-c3ccc4ccccc4c3)[nH]2)cc1 (stereo not given)	4	0	-6	76*	3	-3
COc1ccc(-c2oc3ccc(-c4cc(OC)c(OC)c(OC)c4)cc3c2-c2ccc(OC)cc2)cc1	-2	0	nt	12	nt	nt
C[C@@H]1CN([C@H](C)CO)C(=O)c2cc(NS(=O)(=O)c3ccc(F)cc3)ccc2O[C@@H](C)CCCCO[C@H]1CN(C)Cc1ccccc1	-6	-2	nt	?	-2	nt
CC1CN(C2=CC(=O)CCC2)CC(C)O1 (stereo not given)	1	-2	nt	21*	nt	-13
Cn1c(CCN2CCCC2)nc2cc(NC(=O)COc3ccc(Cl)cc3)ccc21	-3	0	-6	-3	0	-4
Cc1noc(C)c1S(=O)(=O)Nc1ccc2c(c1)C(=O)N([C@@H](C)CO)C[C@H](C)[C@H](CN(C)Cc1ccc3c(c1)OCO3)OCCCC[C@H](C)O2	2	-3	nt	46*	3	nt
COc1ccc(OC)c(/C=C/C(=O)Nc2ccc3c(c2)CCC3)c1	-1	1	nt	23*	-6	8
CN(C)c1ccc2c(c1)[C@@H]1C[C@H](CC(=O)NCc3ccccc3)O[C@@H](CO)[C@@H]1O2	-2	3	-4	21*	-3	nt
COCC(=O)Nc1ccc2c(c1)OC[C@H](C)N(Cc1cncnc1)C[C@H](C)[C@H](OC)CN(C)C2=O	nt	-2	-6	nt	nt	nt
CO[C@H]1CN(C)C(=O)c2cc(NC(=O)C3CC3)ccc2OC[C@@H](C)N(C(=O)CN2CCOCC2)C[C@H]1C	3	0	-11	0	-1	nt
COc1ccc(CN(C)C[C@H]2Oc3ccc(NS(C)(=O)=O)cc3CC(=O)N([C@@H](C)CO)C[C@H]2C)cc1	0	2	9	-1	81*	nt
CC12CCC(=O)N1C(C(=O)Nc1cccc(S(=O)(=O)N3CCCCCC3)c1)CS2 (stereo not given)	-3	0	0	-9	1	-3
COc1ccc(NC(=O)Nc2ccc3c(c2)C(=O)N([C@H](C)CO)C[C@H](C)[C@H](CN(C)Cc2ccccc2)OCCCC[C@@H](C)O3)cc1	0	-1	nt	26*	3	nt
CCN(C[C@@H]1N[C@@H](CO)[C@H]1c1ccc(-c2ccccc2)cc1)C(=O)COC	0	2	8	24*	-9	nt
CCCCN(CC)CCCNC(=O)c1cc2c(=O)n(CC)c3ccccc3c2s1	3	5	97*	-1	-1	10
CC(=O)Nc1sc2c(c1C#N)CCC(C)C2 (stereo not given)	-7	1	111*	12	0	5
O=C(CCNC(=O)N1CC(=O)Nc2ccccc21)NCc1ccc(F)cc1	8	-1	-4	-6	-1	-4
COc1ccccc1-c1ccc([C@H]2[C@@H](CO)N(C(C)=O)[C@@H]2CN(C)C(C)=O)cc1	-1	3	nt	0	nt	nt
CC(C)C(=O)Nc1ccc2c(c1)C(=O)N(C)[C@H]1CC[C@@H](CC(=O)NC3CCCC3)O[C@@H]1CO2	7	-2	39	4	6	nt
CN(CC(=O)Nc1ccc(Cl)cc1)C(=O)CCc1nc2sc3c(c2c(=O)[nH]1)CCCC3	-1	2	6	31*	3	-5
CNC[C@H]1OCCCC[C@H](C)Oc2ccc(NC(=O)Cc3ccccc3)cc2C(=O)N([C@H](C)CO)C[C@@H]1C	-1	2	-17	14	108*	nt
Cc1c(NC(=O)COc2cccc3c2OC(C)(C)C3)c(=O)n(-c2ccccc2)n1C	-3	4	-6	6	0	4
COc1ccc(S(=O)(=O)Nc2ccc3c(c2)C(=O)N([C@@H](C)CO)C[C@@H](C)[C@@H](CN(C)Cc2ccncc2)OCCCC[C@@H](C)O3)cc1	1	3	nt	-4	-1	nt
